# Experimental data taken from ChEMBL document CHEMBL4033644, “Aromatase inhibitors and apoptotic inducers: Design, synthesis, anticancer activity and molecular modeling studies of novel phenothiazine derivatives carrying sulfonamide moiety as hybrid molecules” (Eur J Med Chem, 2017).
# Key:
# [1] = system: T47D; assay: Antiproliferative activity against human T47D cells after 48 hrs by SRB assay; assay type: functional, cell-based
# Outline: (§1)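 Cells grown in RPMI-1640 with 5% heat-inactivated FCS, 1 mmol L-1 L-glutamine and 50 µg/mL gentamicin at 37 °C, 5% CO2. Seeded at 1000–2000 cells/well, 24 h later exposed 48 h to 5, 12, 25 and 50 µmol L-1. Fixed with 10% TCA 1 h at 4 °C, stained with 0.4% SRB, dye dissolved in Tris-HCl, OD 564 nm. IC50 from Boltzmann sigmoidal nonlinear regression.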
# [2] = molecular target: T1, Aromatase (Homo sapiens, UniProt P11511); assay: Inhibition of aromatase activity in human T47D cells after 24 hrs; assay type: cell-based; details: for inhibition (INH): human, 24 h
# T1 sequence (P11511 whole entry): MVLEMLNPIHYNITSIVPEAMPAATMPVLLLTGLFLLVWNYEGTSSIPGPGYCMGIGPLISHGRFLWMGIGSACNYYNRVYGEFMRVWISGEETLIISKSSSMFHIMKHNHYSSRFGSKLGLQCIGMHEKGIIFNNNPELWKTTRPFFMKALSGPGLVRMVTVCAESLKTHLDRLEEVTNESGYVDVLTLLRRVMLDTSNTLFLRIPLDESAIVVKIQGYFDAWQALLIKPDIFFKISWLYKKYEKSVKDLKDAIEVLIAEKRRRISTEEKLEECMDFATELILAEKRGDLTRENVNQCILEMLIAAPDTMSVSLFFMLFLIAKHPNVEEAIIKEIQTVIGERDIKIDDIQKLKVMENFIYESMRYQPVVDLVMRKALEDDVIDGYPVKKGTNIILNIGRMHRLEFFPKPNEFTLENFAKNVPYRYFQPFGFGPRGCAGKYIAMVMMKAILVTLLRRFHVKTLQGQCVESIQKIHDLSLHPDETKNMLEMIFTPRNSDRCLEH
# Outline: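 T47D cells in DMEM with 10% FBS, 10 µg/ml insulin and 1% penicillin-streptomycin. Plated at 1.2–1.8 × 10,000 cells/well. Treated 24 h with serial dilutions, then cellular aromatase activity measured and IC50 determined.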
# [3] = system: T47D; assay: Cell cycle arrest in human T47D cells assessed as accumulation at G1 phase at 8.1 uM by flow cytometry (reference value: 64.92%); assay type: functional
# Outline: (§2)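 Cell cycle distribution by flow cytometry in T47D cells, treated cells versus untreated control, at 8.1 µM; percentage of cells in G1, S and G2/M phases recorded.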
# [4] = system: T47D; assay: Induction of apoptosis in human T47D cells assessed as increase in BAX expression level at IC50 by qRT-PCR analysis relative to control; assay type: functional
# [5] = system: T47D; assay: Induction of apoptosis in human T47D cells assessed as decrease in Bcl-XL expression level at IC50 by qRT-PCR analysis relative to control; assay type: functional, cell-based
# [6] = system: T47D; assay: Induction of apoptosis in human T47D cells assessed as increase in caspase-9 level by ELISA relative to control; assay type: functional
# Outline: (§3)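 Caspase-8 and caspase-9 in T47D cells quantified with separate human ELISA kits, reported as ng/mL against untreated control cells.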
# [7] = system: T47D; assay: Cell cycle arrest in human T47D cells assessed as accumulation at S phase at 8.1 uM by flow cytometry (reference value: 17.14%); assay type: functional; outline: as §2
# [8] = system: T47D; assay: Induction of apoptosis in human T47D cells assessed as increase in caspase-8 level by ELISA relative to control; assay type: functional; outline: as §3
# [9] = system: T47D; assay: Cell cycle arrest in human T47D cells assessed as accumulation at G2/M phase at 8.1 uM by flow cytometry (reference value: 15.81%); assay type: functional; outline: as §2
# [10] = system: T47D; assay: Induction of apoptosis in human T47D cells assessed as increase in Bax/Bcl2 ratio at IC50 by qRT-PCR analysis relative to control; assay type: functional
# [11] = Cytotoxicity against human 184A1 cells after 48 hrs by SRB assay; assay type: cell-based; details: 184A1, 48 h; outline: as §1
# [12] = system: T47D; assay: Induction of apoptosis in human T47D cells (reference value: 2.13%); assay type: functional
# [13] = system: T47D; assay: Cell cycle arrest in human T47D cells by flow cytometry; assay type: functional, cell-based; outline: as §2
IC50 [1],inhibition (INH) [2],Structure (SMILES),other results
58.1 µM,44.94%,COc1cc(NS(=O)(=O)c2ccc(N/C=C\C(=O)c3ccc4c(c3)Nc3ccccc3S4)cc2)nc(OC)n1,–
73.6 µM,–,Cc1ccnc(NS(=O)(=O)c2ccc(N/C=C\C(=O)c3ccc4c(c3)Nc3ccccc3S4)cc2)n1,–
83.2 µM,–,COc1cnc(NS(=O)(=O)c2ccc(N/C=C\C(=O)c3ccc4c(c3)Nc3ccccc3S4)cc2)nc1,–
67.6 µM,28.9%,NS(=O)(=O)c1ccc(N/C=C\C(=O)c2ccc3c(c2)Nc2ccccc2S3)cc1,–
23.7 µM,72.22%,N=C(N)NS(=O)(=O)c1ccc(N/C=C\C(=O)c2ccc3c(c2)Nc2ccccc2S3)cc1,IC50 [2]: 9.67 µM
9.8 µM,–,COc1cccc2c1C(=O)c1c(O)c3c(c(O)c1C2=O)C[C@@](O)(C(=O)CO)C[C@@H]3O[C@H]1C[C@H](N)[C@H](O)[C@H](C)O1 [DOXORUBICIN],–
8.1 µM,68.32%,O=C(/C=C\Nc1ccc(S(=O)(=O)Nc2nccs2)cc1)c1ccc2c(c1)Nc1ccccc1S2,Activity [3]: 7.4%; fold change (FC) [4]: 55000; Activity [5]: Below limit of detection; fold change (FC) [6]: 8.9; IC50 [2]: 5.67 µM; Activity [7]: 13.1%; fold change (FC) [8]: 34; Activity [9]: 56.3%; Ratio [10]: 1e+08; IC50 [11]: 391 µM; Activity [12]: 23.2%; Activity [13]: Dose-dependent effect
71.4 µM,–,Cc1nnc(NS(=O)(=O)c2ccc(N/C=C\C(=O)c3ccc4c(c3)Nc3ccccc3S4)cc2)s1,–
54.9 µM,31.92%,Nc1ccc(S(=O)(=O)c2ccc(N/C=C\C(=O)c3ccc4c(c3)Nc3ccccc3S4)cc2)cc1,–
82.2 µM,–,COc1ncnc(NS(=O)(=O)c2ccc(N/C=C\C(=O)c3ccc4c(c3)Nc3ccccc3S4)cc2)c1OC,–
71.8 µM,40.52%,CC(=O)NS(=O)(=O)c1ccc(N/C=C\C(=O)c2ccc3c(c2)Nc2ccccc2S3)cc1,–
91.1 µM,–,O=C(/C=C\Nc1ccc(S(=O)(=O)Nc2ccc3cn[nH]c3c2)cc1)c1ccc2c(c1)Nc1ccccc1S2,–
21.4 µM,65.1%,O=C(/C=C\Nc1ccc(S(=O)(=O)Nc2cnc3ccccc3n2)cc1)c1ccc2c(c1)Nc1ccccc1S2,IC50 [2]: 8.9 µM
46.4 µM,–,O=C(/C=C\Nc1ccc(S(=O)(=O)c2ccc(N/C=C\C(=O)c3ccc4c(c3)Nc3ccccc3S4)cc2)cc1)c1ccc2c(c1)Nc1ccccc1S2,–
8.8 µM,68.86%,O=C(/C=C\Nc1ccc(S(=O)(=O)Nc2ccccn2)cc1)c1ccc2c(c1)Nc1ccccc1S2,IC50 [2]: 6.7 µM
68.1 µM,–,O=C(/C=C\Nc1ccc(S(=O)(=O)Nc2ccnn2-c2ccccc2)cc1)c1ccc2c(c1)Nc1ccccc1S2,–
79.5 µM,–,Cc1noc(NS(=O)(=O)c2ccc(N/C=C\C(=O)c3ccc4c(c3)Nc3ccccc3S4)cc2)c1C,–
50.7 µM,43.62%,Cc1cc(C)nc(NS(=O)(=O)c2ccc(N/C=C\C(=O)c3ccc4c(c3)Nc3ccccc3S4)cc2)n1,–
136 µM,–,CN(C)/C=C\C(=O)c1ccc2c(c1)Nc1ccccc1S2,–
61.3 µM,30.82%,O=C(/C=C\Nc1ccc(S(=O)(=O)Nc2ncccn2)cc1)c1ccc2c(c1)Nc1ccccc1S2,–
78.4 µM,–,Cc1cc(NS(=O)(=O)c2ccc(N/C=C\C(=O)c3ccc4c(c3)Nc3ccccc3S4)cc2)on1,–
56.5 µM,35.88%,Cc1cc(NS(=O)(=O)c2ccc(N/C=C\C(=O)c3ccc4c(c3)Nc3ccccc3S4)cc2)nc(C)n1,–
